Laboratory results taken from article PMC6311382 (Angewandte Chemie (International ed. in English), 2015).

What was measured:
H. pylori HtrA [1] = biological target: T1, H. pylori HtrA (Helicobacter pylori, UniProt G2J5T2); assay: 1H STD NMR binding experiment; details: 10 μM HtrA
T1 sequence (G2J5T2 18-475): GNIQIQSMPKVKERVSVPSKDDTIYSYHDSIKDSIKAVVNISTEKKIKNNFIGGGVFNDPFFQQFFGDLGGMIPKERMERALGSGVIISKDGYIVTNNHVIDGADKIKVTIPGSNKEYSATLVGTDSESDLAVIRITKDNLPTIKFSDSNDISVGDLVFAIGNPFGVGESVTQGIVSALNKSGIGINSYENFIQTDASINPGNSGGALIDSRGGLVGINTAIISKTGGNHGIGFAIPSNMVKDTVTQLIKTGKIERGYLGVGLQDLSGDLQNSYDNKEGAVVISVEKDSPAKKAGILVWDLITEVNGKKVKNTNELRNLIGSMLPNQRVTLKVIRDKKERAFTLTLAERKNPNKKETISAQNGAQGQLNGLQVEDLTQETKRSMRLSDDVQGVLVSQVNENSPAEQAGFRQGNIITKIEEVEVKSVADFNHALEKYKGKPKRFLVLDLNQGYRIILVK

H. pylori HtrA [2] = biological target: T1, H. pylori HtrA; assay: SPR binding affinity and kinetics to HtrA
[3] = assay type: physicochemical; details: dynamic light scattering
H. pylori HtrA [4] = biological target: T1, H. pylori HtrA; assay: Western blot analysis of recombinant E-cadherin cleavage by HtrA; assay type: biochemical
Method in brief: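 Recombinant full-length 130 kDa E-cadherin is incubated with H. pylori HtrA and test compound at a range of concentrations. HtrA proteolysis is read by Western blot as generation of the roughly 90 kDa soluble E-cadherin fragment.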

[5] = test system: wild-type H. pylori transmigration; assay: Transwell migration assay across polarized MKN-28 epithelial layer; assay type: cell-based, Helicobacter pylori; details: 50 μM, 24 h, MKN-28 cells
Method in brief: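 Wild-type H. pylori crossing a polarized epithelial layer of human gastric adenocarcinoma MKN-28 cells in a transwell system, followed for 24 h with test compound at two concentrations. Transmigrated bacteria are read as colony-forming units. Significance at 24 h is tested by one-way ANOVA (Dunnett) against the untreated control.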

[6] = test system: wild-type Campylobacter jejuni transmigration; assay: Transwell migration assay, Campylobacter jejuni; assay type: cell-based; details: 50 and 100 μM, 24 h
Method in brief: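 Transmigration of wild-type Campylobacter jejuni is followed over 24 h with test compound at two concentrations. Bacteria are counted as colony-forming units. N = 3 independent experiments. Significance at 24 h is tested by one-way ANOVA (Dunnett) against the untreated control.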

Row | SMILES | saturation transfer / binding to HtrA (H. pylori HtrA [1]) | koff (H. pylori HtrA [2]) [s⁻¹] | LE (ligand efficiency) (H. pylori HtrA [2]; = −1.4 logKD/(number of non-hydrogen atoms)) | solubility kinetic [3] [µM] | proteolytic activity of HtrA (H. pylori HtrA [4]; at 50 μM) | concentration at which inhibition of E-cadherin cleavage is seen (H. pylori HtrA [4]; recombinant E-cadherin) [µM] | inhibition of H. pylori transmigration [5] | inhibition of C. jejuni transmigration, compared with H. pylori [6]
1 | CO[C@@H]1O[C@H](CO)[C@@H](O)[C@H](O)[C@H]1O [β-methyl-D-glucoside, reference compound] | no saturation transfer |  |  |  |  |  |  | 
2 | Cc1ccc(C)n1[C@@H](Cc1ccc(-c2ccc(C(=O)O)o2)cc1)C(=O)O [Compound 2] | direct binding | 1.8 | 0.24 | > 100 | blocked | 10 | significant effects | strikingly dissimilar outcome
